Measurements reported in ChEMBL document CHEMBL1811868, “Structure-activity relationship of 2-hydroxy-2-aryl-2,3-dihydro-imidazo[1,2-a]pyrimidinium salts and 2N-substituted 4(5)-aryl-2-amino-1H-imidazoles as inhibitors of biofilm formation by Salmonella Typhimurium and Pseudomonas aeruginosa” (Bioorg Med Chem, 2011).
Values belong to the compound of their own block, whether it stands above or below them. The source made the active and inactive calls. Unless noted, the calls are words filed in the database; no cut-off is given here.

Key:
[1] = test system: Salmonella typhimurium; assay: Antimicrobial activity against Salmonella Typhimurium ATCC 14028 assessed as inhibition of planktonic cell growth at IC50 after 24 hrs by […]; format: functional, organism-based; settings: Salmonella enterica subsp. enterica serovar Typhimurium
Outline: (§1)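 Planktonic growth was followed by Bioscreen growth curves, not by crystal violet. Overnight cultures were diluted 1:200 in TSB 1/20 and received compound serially diluted in DMSO or EtOH, in triplicate, with solvent controls. Plates were shaken at 25 °C for at least 24 h, reading A600 every 15 min.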

[2] = test system: Pseudomonas aeruginosa; assay: Antimicrobial activity against Pseudomonas aeruginosa PA14 assessed as inhibition of planktonic cell growth at IC50 after 24 hrs by […]; format: functional, organism-based; outline: as §1
[3] = test system: Pseudomonas aeruginosa; assay: Antimicrobial activity against Pseudomonas aeruginosa PA14 assessed as inhibition of planktonic cell growth at 80 uM after 24 hrs by […]; format: functional, organism-based; outline: as §1
[4] = test system: Salmonella typhimurium; assay: Antimicrobial activity against Salmonella Typhimurium ATCC 14028 assessed as inhibition of planktonic cell growth at 150 uM after 24 hrs by […]; format: functional, organism-based; settings: Salmonella enterica subsp. enterica serovar Typhimurium; outline: as §1
[5] = test system: Salmonella typhimurium; assay: Antimicrobial activity against Salmonella Typhimurium ATCC 14028 assessed as inhibition of biofilm formation after 24 hrs by spectrophotometry; format: functional, organism-based, Salmonella enterica subsp. enterica serovar Typhimurium; settings: Salmonella enterica, ATCC 14028, 24 h
Outline: (§2)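 Static peg-lid biofilm prevention assay. Twofold serial dilutions in TSB diluted 1/20, 2–3 repeats per compound. Overnight S. Typhimurium ATCC14028 (LB-grown) or P. aeruginosa PA14 (TSB-grown) cultures were diluted 1:100, giving ~10^6 cells/well, then incubated 24 h at 25 °C without shaking. Pegs were PBS-washed, stained 30 min with 0.1% crystal violet, extracted with 30% acetic acid and read at OD570. IC50 was fitted from the concentration gradient.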

[6] = test system: Pseudomonas aeruginosa; assay: Antimicrobial activity against Pseudomonas aeruginosa PA14 assessed as inhibition of biofilm formation after 24 hrs by spectrophotometry; format: functional, organism-based; settings: PA14, 24 h; outline: as §2
[7] = test system: Pseudomonas aeruginosa; assay: Antimicrobial activity against Pseudomonas aeruginosa PA14 assessed as inhibition of biofilm formation at 25 to 50 uM after 24 hrs by spectrophotometry; format: functional; outline: as §2
[8] = test system: Pseudomonas aeruginosa; assay: Antimicrobial activity against Pseudomonas aeruginosa PA14 assessed as inhibition of planktonic cell growth at 20 uM after 24 hrs by […]; format: functional, organism-based; outline: as §1
[9] = test system: Salmonella typhimurium; assay: Antimicrobial activity against Salmonella Typhimurium ATCC 14028 assessed as inhibition of planktonic cell growth at 80 uM after 24 hrs by […]; format: functional, organism-based; settings: Salmonella enterica subsp. enterica serovar Typhimurium; outline: as §1
[10] = test system: Salmonella typhimurium; assay: Antimicrobial activity against Salmonella Typhimurium ATCC 14028 assessed as inhibition of planktonic cell growth at 40 uM after 24 hrs by […]; format: functional, organism-based; settings: Salmonella enterica subsp. enterica serovar Typhimurium; outline: as §1
[11] = test system: Pseudomonas aeruginosa; assay: Antimicrobial activity against Pseudomonas aeruginosa PA14 assessed as inhibition of planktonic cell growth at 5 uM after 24 hrs by […]; format: functional, organism-based; outline: as §1
[12] = test system: Pseudomonas aeruginosa; assay: Antimicrobial activity against Pseudomonas aeruginosa PA14 assessed as inhibition of planktonic cell growth at 40 uM after 24 hrs by […]; format: functional, organism-based; outline: as §1
[13] = test system: Salmonella typhimurium; assay: Antimicrobial activity against Salmonella Typhimurium ATCC 14028 assessed as inhibition of planktonic cell growth at 20 uM after 24 hrs by […]; format: functional, organism-based; settings: Salmonella enterica subsp. enterica serovar Typhimurium; outline: as §1
[14] = test system: Pseudomonas aeruginosa; assay: Antimicrobial activity against Pseudomonas aeruginosa PA14 assessed as inhibition of planktonic cell growth at 100 uM after 24 hrs by […]; format: functional, organism-based; outline: as §1
[15] = test system: Pseudomonas aeruginosa; assay: Antimicrobial activity against Pseudomonas aeruginosa PA14 assessed as inhibition of planktonic cell growth at 10 uM after 24 hrs by […]; format: functional, organism-based; outline: as §1
[16] = test system: Salmonella typhimurium; assay: Antimicrobial activity against Salmonella Typhimurium ATCC 14028 assessed as inhibition of planktonic cell growth at 200 uM after 24 hrs by […]; format: functional, organism-based; settings: Salmonella enterica subsp. enterica serovar Typhimurium; outline: as §1

SMILES: Nc1ncc(-c2ccccc2)[nH]1
growth inhibition (GI) [1]: inactive | growth inhibition (GI) [2]: inactive | growth inhibition (GI) [3]: inactive | growth inhibition (GI) [4]: inactive

SMILES: CCCCCCCCCCCN1c2nccc[n+]2C[C@@]1(O)c1ccc(Cl)cc1.[Br-]
IC50 [5]: 61.9 µM | IC50 [6]: > 800 µM | growth inhibition (GI) [7]: > 25%

SMILES: CSc1ccc(-c2cnc(NC3CCCCC3)[nH]2)cc1
IC50 [5]: 191 µM | IC50 [6]: 15.8 µM | growth inhibition (GI) [2]: inactive | growth inhibition (GI) [8]: inactive

SMILES: CCCCCCCCNc1ncc(-c2ccc(S(C)(=O)=O)cc2)[nH]1
IC50 [5]: 41.8 µM | growth inhibition (GI) [1]: inactive | IC50 [6]: 3.1 µM | growth inhibition (GI) [2]: inactive | growth inhibition (GI) [9]: inactive | growth inhibition (GI) [8]: inactive

SMILES: Nc1ncc(-c2ccc(Cl)cc2)[nH]1
growth inhibition (GI) [1]: inactive | growth inhibition (GI) [10]: inactive | growth inhibition (GI) [2]: inactive | growth inhibition (GI) [11]: inactive

SMILES: Nc1ncc(-c2ccc([N+](=O)[O-])cc2)[nH]1
growth inhibition (GI) [1]: inactive | growth inhibition (GI) [10]: Active | growth inhibition (GI) [2]: inactive | growth inhibition (GI) [12]: inactive | growth inhibition (GI) [14]: Active

SMILES: Nc1ncc(-c2ccc(Br)cc2)[nH]1
growth inhibition (GI) [2]: inactive | growth inhibition (GI) [12]: Active | growth inhibition (GI) [15]: inactive

SMILES: CCCCCCCCCCCCCCN1c2nccc[n+]2C[C@@]1(O)c1ccccc1.[Br-]
IC50 [5]: 180 µM | IC50 [6]: > 800 µM | growth inhibition (GI) [7]: > 25%

SMILES: Nc1ncc(-c2ccc(F)cc2)[nH]1
growth inhibition (GI) [1]: inactive | growth inhibition (GI) [2]: inactive | growth inhibition (GI) [12]: inactive | growth inhibition (GI) [16]: inactive

SMILES: CCCCCCCCCCCCCN1c2nccc[n+]2C[C@@]1(O)c1ccccc1.[Br-]
IC50 [5]: 81.6 µM | IC50 [6]: > 800 µM | growth inhibition (GI) [7]: > 25%

Further compounds by falling IC50 [5], results first:

IC50 [5]: 27.5 µM | IC50 [6]: > 800 µM
SMILES: CCCCCCCCCCCCN1c2nccc[n+]2C[C@@]1(O)c1ccccc1.[Br-]
growth inhibition (GI) [1]: Active | growth inhibition (GI) [10]: Active | growth inhibition (GI) [7]: > 25%

IC50 [5]: 24.6 µM | IC50 [6]: > 800 µM
SMILES: CCCCCCCCCCCN1c2nccc[n+]2C[C@@]1(O)c1ccccc1.[Br-]
growth inhibition (GI) [1]: Active | growth inhibition (GI) [10]: Active | growth inhibition (GI) [7]: > 25%

IC50 [5]: 12.1 µM | IC50 [6]: 7.2 µM
SMILES: Brc1ccc(-c2cnc(NC3CCCC3)[nH]2)cc1
growth inhibition (GI) [1]: inactive | growth inhibition (GI) [2]: inactive | growth inhibition (GI) [13]: inactive | growth inhibition (GI) [8]: inactive

IC50 [5]: 7.1 µM | IC50 [6]: 9.8 µM
SMILES: CCCCNc1ncc(-c2ccc(Br)cc2)[nH]1
growth inhibition (GI) [1]: inactive | growth inhibition (GI) [2]: inactive | growth inhibition (GI) [13]: inactive | growth inhibition (GI) [8]: inactive

IC50 [5]: 5.7 µM | IC50 [6]: 7.9 µM
SMILES: Clc1ccc(-c2cnc(NC3CCCC3)[nH]2)cc1Cl
growth inhibition (GI) [1]: inactive | growth inhibition (GI) [2]: inactive | growth inhibition (GI) [12]: inactive | growth inhibition (GI) [13]: inactive

IC50 [5]: 4.9 µM | IC50 [6]: 1.2 µM
SMILES: CC(C)CNc1ncc(-c2ccccc2)[nH]1
growth inhibition (GI) [1]: inactive | growth inhibition (GI) [10]: inactive | growth inhibition (GI) [2]: inactive | growth inhibition (GI) [11]: inactive

IC50 [5]: 3.1 µM | IC50 [6]: 10.2 µM
SMILES: CCCCCNc1ncc(-c2ccc(Br)cc2)[nH]1
growth inhibition (GI) [1]: inactive | growth inhibition (GI) [10]: Active | growth inhibition (GI) [2]: inactive | growth inhibition (GI) [13]: Active | growth inhibition (GI) [8]: inactive

IC50 [5]: 2.9 µM | IC50 [6]: 1.2 µM
SMILES: CC(C)CNc1ncc(-c2ccc(Br)cc2)[nH]1
growth inhibition (GI) [1]: inactive | growth inhibition (GI) [10]: Active | growth inhibition (GI) [2]: inactive | growth inhibition (GI) [13]: inactive | growth inhibition (GI) [11]: inactive

IC50 [5]: 2.2 µM | IC50 [6]: 0.7 µM
SMILES: CCCCCNc1ncc(-c2ccc(Cl)c(Cl)c2)[nH]1
growth inhibition (GI) [2]: inactive | growth inhibition (GI) [11]: inactive

IC50 [5]: 2 µM | IC50 [6]: 0.9 µM
SMILES: CC(C)CNc1ncc(-c2ccc(Cl)cc2)[nH]1
growth inhibition (GI) [1]: inactive | growth inhibition (GI) [10]: Active | growth inhibition (GI) [2]: inactive | growth inhibition (GI) [13]: inactive | growth inhibition (GI) [11]: inactive
